In ChEMBL document CHEMBL1136773, “Bridged bicyclic cores containing a 1,1-diarylethylene motif are high-affinity subtype-selective ligands for the estrogen receptor” (J Med Chem, 2003):

How the values were obtained:
[1] = biological target: T1, Estrogen receptor (Homo sapiens) (UniProt P03372); experiment: Binding affinity for purified human Estrogen receptor alpha was determined using a competitive radiometric binding assay with [3H]estradiol
T1 sequence (whole entry): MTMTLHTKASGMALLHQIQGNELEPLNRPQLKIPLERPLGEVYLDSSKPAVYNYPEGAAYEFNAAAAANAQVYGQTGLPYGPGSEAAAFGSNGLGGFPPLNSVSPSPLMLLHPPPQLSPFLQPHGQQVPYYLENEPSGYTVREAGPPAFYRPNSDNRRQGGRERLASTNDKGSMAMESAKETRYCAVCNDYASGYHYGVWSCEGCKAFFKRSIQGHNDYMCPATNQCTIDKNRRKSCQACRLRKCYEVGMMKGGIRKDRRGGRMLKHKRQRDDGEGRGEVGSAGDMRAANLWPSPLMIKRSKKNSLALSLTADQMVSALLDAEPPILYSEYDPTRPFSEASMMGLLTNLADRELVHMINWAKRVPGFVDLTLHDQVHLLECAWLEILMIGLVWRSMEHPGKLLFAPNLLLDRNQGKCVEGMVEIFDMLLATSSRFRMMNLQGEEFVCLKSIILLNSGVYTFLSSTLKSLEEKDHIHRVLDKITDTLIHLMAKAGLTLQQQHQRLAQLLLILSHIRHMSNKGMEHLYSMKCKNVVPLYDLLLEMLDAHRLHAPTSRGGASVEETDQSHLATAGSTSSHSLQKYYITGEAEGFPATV

[2] = biological target: Estrogen receptor beta (Homo sapiens) (UniProt Q92731); experiment: Binding affinity for purified human Estrogen receptor beta by displacement of [3H]estradiol
[3] = biological target: T1, Estrogen receptor (Homo sapiens); experiment: Transcriptional agonistic efficacy against ER alpha at 10e-6 M by cotransfection in HEC-1 cells; assay type: functional, cell-based
Method in brief: (§1)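 HEC-1 cells were grown in charcoal dextran-treated calf serum medium without phenol red. They were lipofected for 5 h at 37 °C with ERα or ERβ expression vector, 2ERE-pS2-Luc reporter and pCMV β-galactosidase control. Agonist screen used 10^-8 and 10^-6 M ligand for 24 h. Read-out is luciferase corrected by β-galactosidase, expressed as % of the 10^-9 M estradiol response.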

[4] = biological target: Estrogen receptor beta (Homo sapiens) (UniProt Q92731); experiment: Transcriptional agonistic efficacy against ER beta at 10e-6 M was determined by cotransfection in HEC-1 cells; assay type: functional, cell-based; method in brief: as §1
[5] = biological target: T1, Estrogen receptor (Homo sapiens); experiment: Transcriptional agonistic efficacy against ER alpha at 10e-8 M by cotransfection in HEC-1 cells; assay type: functional, cell-based; method in brief: as §1
[6] = biological target: Estrogen receptor beta (Homo sapiens) (UniProt Q92731); experiment: Transcriptional agonistic efficacy against ER beta at 10e-8 M by cotransfection in HEC-1 cells; assay type: functional, cell-based; method in brief: as §1
[7] = biological target: T1, Estrogen receptor (Homo sapiens); experiment: Transcriptional antagonistic efficacy agains ER alpha at 10e-6 M by cotransfection in HEC-1 cells; assay type: functional, cell-based
Method in brief: (§2)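 Cotransfection in HEC-1 cells as for agonism: ERα or ERβ vector, 2ERE-pS2-Luc reporter, β-galactosidase control, lipofectin for 5 h. Ligand at 10^-6 M was given together with 10^-9 M estradiol for 24 h. Luciferase activity was normalized to β-galactosidase and expressed relative to 10^-9 M estradiol alone, set at 100%.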

[8] = biological target: Estrogen receptor beta (Homo sapiens) (UniProt Q92731); experiment: Transcriptional antagonistic efficacy against ERbeta at 10e-6 M by cotransfectio in HEC-1 cells; assay type: functional, cell-based; method in brief: as §2
[9] = biological target: Estrogen receptor (Homo sapiens) (UniProt Q92731+P03372); experiment: Ratio of binding affinity for purified human estrogen beta receptors to that of binding affinity for purified human estrogen alpha receptors.
[10] = biological target: Estrogen receptor beta (Homo sapiens) (UniProt Q92731); experiment: Binding affinity for purified human Estrogen receptor beta was determined using a competitive radiometric binding assay with estradiol

Estrogen receptor beta (Homo sapiens), sequence (Q92731 whole entry): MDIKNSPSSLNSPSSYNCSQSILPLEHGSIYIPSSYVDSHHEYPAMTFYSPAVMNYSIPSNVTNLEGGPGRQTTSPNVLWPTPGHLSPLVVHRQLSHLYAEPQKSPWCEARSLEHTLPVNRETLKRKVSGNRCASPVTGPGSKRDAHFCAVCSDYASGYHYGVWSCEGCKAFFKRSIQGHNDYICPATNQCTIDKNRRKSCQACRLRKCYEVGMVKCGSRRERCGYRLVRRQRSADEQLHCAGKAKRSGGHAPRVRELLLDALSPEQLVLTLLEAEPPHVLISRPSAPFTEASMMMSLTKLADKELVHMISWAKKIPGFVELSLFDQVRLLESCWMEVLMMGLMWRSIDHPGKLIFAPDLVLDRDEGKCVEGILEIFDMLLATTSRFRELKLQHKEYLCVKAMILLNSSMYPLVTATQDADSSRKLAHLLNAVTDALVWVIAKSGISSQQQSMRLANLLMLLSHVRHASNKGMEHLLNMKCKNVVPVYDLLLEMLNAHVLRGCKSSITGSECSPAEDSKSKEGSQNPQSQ

Structure (SMILES)	RBA [1] [%]	RBA [2] [%]	Efficacy [3] [%]	Efficacy [4] [%]	Efficacy [5] [%]	Efficacy [6] [%]	Efficacy [7] [%]	Efficacy [8] [%]	Ratio [9]	RBA [10] [%]
CC12CCC(CC1=C(c1ccc(O)cc1)c1ccc(O)cc1)C2(C)C (stereo not drawn)	57	–	28	4	24	3	21	4	3.3	189
Oc1ccc(C2(c3ccc(O)cc3)C3CCCC2CCC3)cc1	0.31	–	6	4	1	2	43	78	0.81	0.25
CC1(C)CC(=C(c2ccc(O)cc2)c2ccc(O)cc2)C[C@]2(C)C(C)(C)[C@H]3CC[C@@]12C3	9	–	4	1	1	1	30	15	1.4	13
CC12CCC(C1)C(C)(C)C2=C(c1ccc(O)cc1)c1ccc(O)cc1 (stereo not drawn)	10	–	11	3	5	2	18	13	0.8	8
Oc1ccc(C(=C2CC3CC2C2CCCC32)c2ccc(O)cc2)cc1 (stereo not drawn)	97	–	26	2	27	2	35	2	1.3	125
Oc1ccc(C(c2ccc(O)cc2)C2CCCCC2)cc1	3.2	–	–	–	–	–	–	–	2.8	9
Oc1ccc(C(c2ccc(O)cc2)C2C3CCCC2CCC3)cc1 (stereo not drawn)	15	–	41	50	16	21	40	55	0.87	13

Continued, values first:

RBA [1] [%]	RBA [2] [%]	Efficacy [3] [%]	Efficacy [4] [%]	Efficacy [5] [%]	Efficacy [6] [%]	Efficacy [7] [%]	Efficacy [8] [%]	Ratio [9]	RBA [10] [%]	Structure (SMILES)
40	52	63	10	58	7	65	16	1.3	–	Oc1ccc(C(=C2C3CCCC2CCC3)c2ccc(F)cc2)cc1
513	301	22	2	25	2	23	2	0.59	–	Oc1ccc(C(=C2C3CCCC2CCC3)c2ccc(O)cc2)cc1
108	–	20	2	15	2	38	2	1.7	187	Oc1ccc(C(=C2C3CCCC2CCC3)c2ccc(O)c(O)c2)cc1
46	–	–	–	–	–	–	–	1.9	89	Oc1ccc(C(=C2C3CCCC2CCC3)c2cccc(O)c2)cc1
68	–	12	3	9	2	22	4	4.9	334	Oc1ccc(C(=C2CCCCC2)c2ccc(O)cc2)cc1
243	–	20	2	20	2	19	2	1.3	317	Oc1ccc(C(=C2C3CC4CC(C3)CC2C4)c2ccc(O)cc2)cc1
31	–	80	17	71	8	83	22	1.1	35	Oc1ccc(C(=C2C3CCCC2CCC3)c2ccccc2)cc1
47	–	22	3	25	3	32	3	4.5	211	Oc1ccc(C(=C2CC3CCC2C3)c2ccc(O)cc2)cc1 (stereo not drawn)
